Bioassay records (PubChem)
Most compounds without a hit are left out; they make up all but 1% or so of the library.
GSIS activator: primary screen for activators of insulin secretion dependent on glucose, INS-1E cells, GLuc reporter luminescence | activation, % at 16.6 µM | INS-1E GLuc reporter insulin secretion, 2-3 h | 370,000 tested, 0.61% active;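 active means lowest replicate activation of at least 40%, so every replicate reaches that level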;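 further: 0% = median of neutral control wells and 100% = median of IBMX positive control wells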
GAA850 FXN act: frataxin GAA850 promoter activation | 360,000 tested, 0.56% active | HEK293 lucGAA850 FXN promoter luciferase reporter, 24 h; percent of 10 µM SAHA response | activation, % at 6 µM;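 active means activation above the average of all compounds screened plus 3 SD, cutoff fixed separately per campaign, cut at about 7.5% in these data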;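 further: 0% = DMSO wells and 100% = 10 µM SAHA wells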
Xi reactivation: X-chromosome reactivation activator; XiGFP mouse fibroblasts, % GFP-positive cells imaging, 3 d; cells co-treated with 5-aza-dC sensitizer; scaled so ellipticine positive control = 100%; activation, % at 7.58 µM; 360,000 tested, 0.055% active;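 active means mean normalized replicate activation at least 10% and every replicate at or above 10%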;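 further: 0% = median of on-plate neutral control wells and 100% = ellipticine 6 µM median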
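Assay system – SV40-immortalized XiGFP fibroblast cells, line 68-5-11 · Buffer or medium – DMEM supplemented with 5-aza-dC as sensitizing agent · Dosing – one concentration, pinned · Benchmarks – positive control ellipticine, 6 µM final · Times – 3 days compound exposure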
CaV13 FRET inh: Disruptors of the CACNA1D IQ motif to Ca2+-dependent inactivation inhibitor domain association, primary screening, Förster resonance energy transfer in intact living …; HEK cells, CFP/YFP FRET ICDI-IQ, plate reader, 10 min; percent FRET-ratio fall versus neutral wells; inhibition, % at 12.3 µM; 340,000 tested, 0.098% active; AID 743397;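 active means mean replicate inhibition of at least 30% and at least 1% of replicates passing that level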;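 further: 0% = median of the neutral control wells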
Numbers without * were called inactive; . = no result shown; + = active, no number; ! = not active in a repeat.

SMILES | GSIS activator | GAA850 FXN act | Xi reactivation | CaV13 FRET inh
CCOc1ccc(C(=O)NCc2ccccn2)cc1 | 12 | 1 | . | -7
O=C(Nc1cccc(C(=O)Nc2cccc(Br)c2)c1)c1ccccc1 | -5 | 2 | 1 | 2
COc1ccccc1CN(C)C[C@@H]1OCc2cnnn2CCCC(=O)N([C@H](C)CO)C[C@@H]1C | 8 | . | 0 | .
CC=Cc1ccc2n(c1=O)C[C@@H]1[C@@H](CO)[C@H](C(=O)NCCc3ccncc3)N(Cc3cncnc3)[C@H]21 (mixture of isomers) | -3 | . | 0 | .
Cc1ccc2c(c1)c1nc3ccccc3nc1n2C | 19 | 7 | 0 | -55
COc1ccc(C(=O)Cc2ccc3c(c2)OCO3)c(O)c1 | 41* | 4 | 0 | -6
CCN1C(=O)c2cccc3c(S(=O)(=O)N(C)C)ccc1c23 | 19 | 0 | 1 | 42*
Cc1cnc(NC(=O)CSc2ccc(Cl)cc2)s1 | . | 0 | . | -4
COC(=O)C1C(=O)NC(SC)=C(C#N)C1c1ccccc1 (configuration not stated) | 40* | 7 | . | -5
COc1cccc(CN2CC(C(=O)N(C)Cc3nc4ccc(F)cc4[nH]3)CCC2=O)c1 (configuration not stated) | -9 | 0 | 0 | -3
CN1c2ccc(-c3cccc(C#N)c3)cc2[C@@H]2[C@@H](CCN2C(=O)C2CCCCC2)[C@@H]1CO | -12 | . | 0 | .
CC(NCC(O)COCCC12CC3CC(CC(C3)C1)C2)c1ccccc1 (configuration not stated) | 167* | 6 | 1 | -5
CCN(CC)CCCNc1nc(C)cc(COC)c1C#N | 6 | 1 | 0 | 45*
Cc1noc(C)c1S(=O)(=O)N1CCCCC1c1cc(C(=O)Nc2cccc3c2CCCC3)no1 (configuration not stated) | -18 | -2 | 0 | -4
COc1ccc(C)c2sc(N(CCCN(C)C)C(=O)c3ccc(S(=O)(=O)N4CCc5ccccc5C4)cc3)nc12 | 189* | -7 | 0 | -13
CCC(=O)Nc1ccc2c(c1)OC[C@@H](C)N(C(=O)Cc1ccccn1)C[C@@H](C)[C@H](OC)CN(C)C2=O | 11 | . | 0 | .
O=[N+]([O-])c1cc(Cl)ccc1NCCNc1ncc(C(F)(F)F)cc1Cl | 58* | 0 | . | .
Cc1ccc(S(=O)(=O)N[C@H]2CC[C@H](CCn3cc(-c4cccc(F)c4)nn3)O[C@@H]2CO)cc1 | -26 | . | 0 | .
O=C(Nc1ccc(F)cc1)N[C@@H]1CC[C@@H](CCn2cc(-c3ccccc3F)nn2)O[C@@H]1CO | 6 | . | 0 | .
Cc1nn(C)cc1NC(=O)C[C@@H]1CC[C@H]2[C@@H](COc3ccc(NC(=O)C4CCC4)cc3C(=O)N2C)O1 | 5 | . | 0 | .
COc1ccc(-n2sc3ccccc3c2=O)cc1 | 87* | -1 | 0 | -5
CCCCc1[nH]c(=O)c(C#N)c2c1CCCC2 | 99* | 4 | . | -6
CC(=O)Nc1cc2c3c(cccc3c1)-c1ccccc1-2 | -7 | 4 | 100* | -6
CC(C)(C)c1ccc(C#C[C@@H]2C=C[C@@H](O)[C@@H](CO)O2)cc1 | . | . | 0 | -6
CCC(C)c1ccccc1OCCn1ccnc1 (configuration not stated) | 48* | 1 | 0 | -2
SMILES | GSIS activator | GAA850 FXN act | Xi reactivation | CaV13 FRET inh
O=C(/C=C/C(Cl)(Cl)Cl)Nc1ccc(Cl)cc1 | 170* | 1 | 0 | -5
CN1CCc2c(sc(NC(=O)C3CCCCC3)c2C(N)=O)C1 | 17 | 1 | 0 | +
CC(C)c1c(O)c2c(n(-c3ccccc3)c1=O)CCCC2 | 61* | 1 | 0 | -5
O=C(NCc1ccc(F)cc1)C1CCCN1C(=O)Nc1cccc(F)c1 (configuration not stated) | -12 | 2 | 0 | 64*
Cc1noc(C)c1NC(=O)N(C)C[C@@H]1Oc2c(NS(C)(=O)=O)cccc2C(=O)N([C@H](C)CO)C[C@H]1C | 11 | . | 0 | .
CCN(CC)CCOC(=O)c1ccc(N/C=C(/C#N)c2nc(-c3cccc(OC)c3)cs2)cc1 | . | 2 | 0 | -17
COc1ccc(-c2ccc(/C=C3/C(=N)N4C=CSC4=NC3=O)o2)c([N+](=O)[O-])c1 | 158* | -1 | 1 | -4
CCOc1cc(/C=N/NC(=O)C(C)Sc2ccccn2)ccc1O (configuration not stated) | 70* | 1 | 0 | -18
O=S(=O)(c1ccccc1F)N1C[C@@H]2N[C@H](C1)C2c1ccc(/C=C/c2ccccc2)cc1 (some centres not stated) | 171*! | . | 0 | .
CCCN(C)C[C@H]1Oc2ncc(-c3cccnc3)cc2C(=O)N([C@H](C)CO)C[C@H]1C | 3 | . | 0 | .
O=S(=O)(c1cccs1)N1CN(C2CCCCC2)c2nc3ccccc3nc21 | 80* | 2 | 0 | -5
COC(=O)C1=C(C)N(Cc2ccccc2C(F)(F)F)C(=NCc2cccc(C(F)(F)F)c2)NC1c1ccc(C(F)(F)F)cc1 (configuration not stated) | 103* | . | 0 | -5
C[C@@H]1CCC(=O)N(C[C@@H](C)CC#N)CC1 | 0 | -2 | 0 | 1
O=C(O)COc1ccc(C(=O)Cc2ccc3c(c2)OCCCO3)c(O)c1 | 4 | -1 | . | -9
Cn1cccc1/C=N/NC(=O)c1sc2cc(Cl)ccc2c1Cl | . | . | 0 | 42*
COc1cc2c(cc1OC)C(c1ccccc1)N(C(=O)CCl)CC2 (configuration not stated) | . | -9 | . | -4
COc1ccc(N(C)S(=O)(=O)c2ccc(C)cc2)c([N+](=O)[O-])c1 | 4 | 1 | 0 | -5
Cn1cc(CC(=O)Nc2ccc(Oc3cccnc3)cc2)c2ccccc21 | -1 | . | 0 | -2
Cc1ccc(O)c(CN(C)Cc2cc(C)ccc2O)c1 | . | 3 | 0 | -5
COc1cc(/C=C(\C#N)C(=O)NC(C)C)cc(Cl)c1O | -9 | 1 | 0 | 48*
CCOC(=O)Nc1ccc2c(c1)Sc1ccccc1N2C(=O)CCN1CCOCC1 | 107* | 0 | . | 0
O=C(Nc1ccc(Cl)c(Cl)c1)Nc1nc(-c2ccccc2)cs1 | 166* | -3 | 0 | -4
COc1ccc(NC(=O)CSc2ncnc3c2sc2ccccc23)c(OC)c1 | 58* | 2 | 0 | -3
O=c1c(-c2ccc(O)cc2)coc2cc(OC3OC(CO)C(O)C(O)C3O)cc(O)c12 (configuration not stated) | 20 | 6 | 0 | -6
CCOC(=O)c1c(C)n(CC(O)CN(CC)CC)c2cc(Br)c(OC)cc12 (configuration not stated) | 68* | 0 | 0 | -2
COc1ccc(-c2ccc(SCC(=O)NC3CCCC3)nn2)cc1OC | 80* | 3 | 0 | -8
C/C=C/c1ccc2c(c1)O[C@H](CN(C)C(=O)Nc1cc(F)ccc1F)[C@H](C)CN([C@H](C)CO)S2(=O)=O | -8 | . | 0 | .
